Columns and labels:
Type in all cases: functional, cell-based
[1] = system: A549; experiment: Cytotoxicity against human A549 cells after 24 hrs by MTT assay
Procedure, shortened: (§1)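 Cell lines from the Navy Medical College, seeded at 8000 cells/well in 96-well plates. Compounds dissolved in DMSO (stock 10 g/L) and freshly diluted in medium. Dilutions were added in duplicate 24 h after seeding, with incubation continued at 37 °C. Viability read by MTT. IC50 taken as the concentration giving 50% growth inhibition, determined following NCCLS recommendations.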

[2] = Cytotoxicity against human QGY7701 cells after 24 hrs by MTT assay; settings: QGY7701, 24 h; procedure, shortened: as §1
[3] = system: HeLa; experiment: Cytotoxicity against human HeLa cells after 24 hrs by MTT assay; settings: Homo sapiens, HeLa, 24 h; read-out: IC50; procedure, shortened: as §1
[4] = system: SW480; experiment: Cytotoxicity against human SW480 cells after 24 hrs by MTT assay; settings: SW480, 24 h; procedure, shortened: as §1
[5] = Homo sapiens, A549, 24 h, read-out: IC50

Question: Which results are given for C=CC1=C(C(=O)Nc2ccc(OCC)cc2)C(c2ccc(F)cc2)OC1 (stereo unspecified)?
Answer: IC50 ([1]; a549): Not Active; IC50 [2]: 61.6 µM; IC50 [3]: > 100 µM; IC50 [4]: > 100 µM

Question: With C=CC1=C(C(=O)N2CCN(c3ccc(F)cc3)CC2)C(c2ccc(OC)cc2)OC1 (stereo unspecified) as the molecule, how does the IC50 [1, 5] read?
Answer: Its IC50 is 8.31 µM.

Question: And the IC50 [2]?
Answer: Its IC50 is 11 µM.

Question: What about the IC50 [3] of the same molecule?
Answer: Its IC50 is 9.86 µM.

Question: What about the IC50 [4] of the same molecule?
Answer: Its IC50 is greater than 100 µM.

Question: For C=CC1=C(C(=O)N2CCN(c3cccc(Cl)c3Cl)CC2)C(c2ccc(OC)cc2)OC1 (stereo unspecified), which IC50 [1, 5] is on record?
Answer: Its IC50 is 8.86 µM.

Question: And the IC50 [2]?
Answer: Its IC50 is 4.96 µM.

Question: What about the IC50 [3] of the same molecule?
Answer: The IC50 was 4 µM.

Question: And the IC50 [4]?
Answer: The IC50 was 29.2 µM.

Question: For COc1cccc2c1C(=O)c1c(O)c3c(c(O)c1C2=O)C[C@@](O)(C(=O)CO)C[C@@H]3O[C@H]1C[C@H](N)[C@H](O)[C@H](C)O1 [DOXORUBICIN], which IC50 [1, 5] is on record?
Answer: The IC50 was 6.61 µM.

Question: What about the IC50 [2] of the same molecule?
Answer: The IC50 was 8.65 µM.

Question: What about the IC50 [3] of the same molecule?
Answer: Its IC50 is 1.12 µM.

Question: And the IC50 [4]?
Answer: The IC50 was 65.2 µM.

Source: ChEMBL document CHEMBL1932981, “Synthesis of novel 2, 5-dihydrofuran derivatives and evaluation of their anticancer activity” (Eur J Med Chem, 2012)
